≈ marks a conversion by molar mass, not a printed value.
Experiments:
[1] = Drug uptake in Beagle dog at 3 mg/kg, po of compound as aqueous suspension measured at 8 hrs; type: ADME, organism-based, Canis lupus familiaris; parameters: dose 3 mg/kg, route oral; details: in vivo, read-out: Drug uptake
[2] = Half life in Wistar/Han rat at 3 mg/kg, iv; type: ADME, organism-based; parameters: dose 3 mg/kg, route intravenous; details: in vivo
Procedure, shortened: (§1)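 Single intravenous bolus via tail vein or jugular cannula of dual-cannulated animals, vehicle 2% dimethyl acetamide/20% PEG400/23.4% HPBCD. EDTA blood typically taken at 0.08, 0.25, 0.5, 1, 2, 4, 6, 8 and 24 h from the remaining cannulas. Plasma drug measured by LC/MS/MS following acetonitrile protein precipitation.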

[3] = test system: Hepatitis C virus; assay: Antiviral activity against Hepatitis C virus genotype 1b clinical isolate RO-10 expressing NS5B assessed as inhibition of viral replication after 4 days by luciferase reporter gene assay; type: functional, organism-based, Hepacivirus hominis; details: genotype 1b clinical isolate RO-10, 96 h
[4] = test system: Hepatitis C virus; assay: Antiviral activity against Hepatitis C virus genotype 1a H77 infected in human 2209-23 cells after 72 hrs by luciferase reporter gene assay in presence of 40% human serum; type: functional, organism-based, Hepacivirus hominis; details: genotype 1a H77, 2209-23, 72 h
[5] = test system: Hepatitis C virus; assay: Antiviral activity against Hepatitis C virus genotype 1a clinical isolate RO-38 expressing NS5B assessed as inhibition of viral replication after 4 days by luciferase reporter gene assay; type: functional, organism-based, Hepacivirus hominis; details: genotype 1a clinical isolate RO-38, 96 h
[6] = test system: Hepatitis C virus; assay: Antiviral activity against Hepatitis C virus genotype 1b Con1 infected in human 2209-23 cells after 72 hrs by luciferase reporter gene assay; type: functional, organism-based, Hepacivirus hominis; details: isolate Con1, 2209-23, 72 h
Procedure, shortened: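 Stable GT-1b Con1 subgenomic replicon cell line expressing a renilla luciferase reporter, used as the readout of inhibition. EC50 from luciferase signal, n 2.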

[7] = test system: Hepatitis C virus; assay: Antiviral activity against Hepatitis C virus genotype 1a clinical isolate RO-28 expressing NS5B assessed as inhibition of viral replication after 4 days by luciferase reporter gene assay; type: functional, organism-based, Hepacivirus hominis; details: genotype 1a clinical isolate RO-28, 96 h
[8] = test system: Hepatitis C virus; assay: Antiviral activity against Hepatitis C virus genotype 1b Con1 expressing NS5B assessed as inhibition of viral replication after 4 days by luciferase reporter gene assay; type: functional, organism-based, Hepacivirus hominis; details: isolate Con1, 96 h
[9] = test system: Hepatitis C virus; assay: Antiviral activity against Hepatitis C virus genotype 1b clinical isolate RO-1 expressing NS5B assessed as inhibition of viral replication after 4 days by luciferase reporter gene assay; type: functional, organism-based, Hepacivirus hominis; details: genotype 1b clinical isolate RO-1, 96 h
[10] = test system: Hepatitis C virus; assay: Antiviral activity against Hepatitis C virus genotype 1a clinical isolate RO-41 expressing NS5B assessed as inhibition of viral replication after 4 days by luciferase reporter gene assay; type: functional, organism-based, Hepacivirus hominis; details: genotype 1a clinical isolate RO-41, 96 h
[11] = test system: Hepatitis C virus; assay: Antiviral activity against Hepatitis C virus genotype 1a H77 expressing NS5B assessed as inhibition of viral replication after 4 days by luciferase reporter gene assay; type: functional, organism-based, Hepacivirus hominis; details: genotype 1a H77, 96 h
[12] = Cmax in Wistar/Han rat at 30 mg/kg, po of compound as aqueous suspension; type: ADME, organism-based; parameters: dose 30 mg/kg, route oral; details: in vivo
[13] = Ratio of EC50 for Hepatitis C virus genotype 1a H77 to EC50 for Hepatitis C virus genotype 1b Con1; type: functional
[14] = test system: Hepatitis C virus; assay: Antiviral activity against Hepatitis C virus genotype 1a clinical isolate RO-24 expressing NS5B assessed as inhibition of viral replication after 4 days by luciferase reporter gene assay; type: functional, organism-based, Hepacivirus hominis; details: genotype 1a clinical isolate RO-24, 96 h
[15] = test system: Hepatitis C virus; assay: Antiviral activity against Hepatitis C virus genotype 1a H77 infected in human 2209-23 cells after 72 hrs by luciferase reporter gene assay; type: functional, organism-based, Hepacivirus hominis; details: genotype 1a H77, 2209-23, 72 h
[16] = test system: Hepatitis C virus; assay: Antiviral activity against Hepatitis C virus genotype 1b clinical isolate RO-9 expressing NS5B assessed as inhibition of viral replication after 4 days by luciferase reporter gene assay; type: functional, organism-based, Hepacivirus hominis; details: genotype 1b clinical isolate RO-9, 96 h
[17] = test system: Hepatitis C virus; assay: Antiviral activity against Hepatitis C virus genotype 1b Con1 infected in human 2209-23 cells after 72 hrs by luciferase reporter gene assay in presence of 40% human serum; type: functional, organism-based, Hepacivirus hominis; details: isolate Con1, 2209-23, 72 h
[18] = test system: Hepatitis C virus; assay: Antiviral activity against Hepatitis C virus genotype 1b clinical isolate RO-2 expressing NS5B assessed as inhibition of viral replication after 4 days by luciferase reporter gene assay; type: functional, organism-based, Hepacivirus hominis; details: genotype 1b clinical isolate RO-2, 96 h
[19] = Cmax in Beagle dog at 3 mg/kg, po of compound as aqueous suspension; type: ADME, organism-based, Canis lupus familiaris; parameters: dose 3 mg/kg, route oral; details: in vivo
[20] = Oral bioavailability in Wistar/Han rat at 30 mg/kg of compound as aqueous suspension; type: ADME, organism-based; details: in vivo
[21] = test system: Hepatitis C virus; assay: Antiviral activity against Hepatitis C virus genotype 1a clinical isolate RO-18 expressing NS5B assessed as inhibition of viral replication after 4 days by luciferase reporter gene assay; type: functional, organism-based, Hepacivirus hominis; details: genotype 1a clinical isolate RO-18, 96 h
[22] = test system: Hepatitis C virus; assay: Antiviral activity against Hepatitis C virus genotype 1b clinical isolate RO-8 expressing NS5B assessed as inhibition of viral replication after 4 days by luciferase reporter gene assay; type: functional, organism-based, Hepacivirus hominis; details: genotype 1b clinical isolate RO-8, 96 h
[23] = Thermodynamic solubility of the compound; type: physicochemical; details: read-out: Therm_solubility
[24] = Clearance in Wistar/Han rat at 3 mg/kg, iv; type: ADME, organism-based; parameters: dose 3 mg/kg, route intravenous; details: in vivo; procedure, shortened: as §1
[25] = AUC (0 to infinity) in Wistar/Han rat at 30 mg/kg, po of compound as aqueous suspension; type: ADME, organism-based; parameters: time infinity, dose 30 mg/kg, route oral; details: plasma
[26] = Oral bioavailability in Beagle dog at 3 mg/kg of compound as aqueous suspension; type: ADME, organism-based, Canis lupus familiaris; details: in vivo
[27] = test system: Hepatitis C virus; assay: Antiviral activity against Hepatitis C virus genotype 1b clinical isolate RO-7 expressing NS5B assessed as inhibition of viral replication after 4 days by luciferase reporter gene assay; type: functional, organism-based, Hepacivirus hominis; details: genotype 1b clinical isolate RO-7, 96 h
[28] = test system: Hepatitis C virus; assay: Antiviral activity against Hepatitis C virus genotype 1b clinical isolate RO-4 expressing NS5B assessed as inhibition of viral replication after 4 days by luciferase reporter gene assay; type: functional, organism-based, Hepacivirus hominis; details: genotype 1b clinical isolate RO-4, 96 h
[29] = test system: Hepatitis C virus; assay: Ratio of EC50 for Hepatitis C virus genotype 1b Con1 in presence of human serum to EC50 for Hepatitis C virus genotype 1b Con1; type: functional, Hepacivirus hominis, isolate Con1
[30] = Volume of distribution at steady state in Beagle dog at 1 mg/kg, iv; type: ADME, organism-based, Canis lupus familiaris; parameters: dose 1 mg/kg, route intravenous; details: in vivo, read-out: Vdss; procedure, shortened: as §1
[31] = Drug uptake in Wistar/Han rat at 30 mg/kg, po of compound as aqueous suspension measured at 8 hrs; type: ADME, organism-based; parameters: dose 30 mg/kg, route oral; details: in vivo, read-out: Drug uptake
[32] = test system: Hepatitis C virus; assay: Antiviral activity against Hepatitis C virus genotype 1a clinical isolate RO-33 expressing NS5B assessed as inhibition of viral replication after 4 days by luciferase reporter gene assay; type: functional, organism-based, Hepacivirus hominis; details: genotype 1a clinical isolate RO-33, 96 h
[33] = AUC (0 to infinity) in Beagle dog at 3 mg/kg, po of compound as aqueous suspension; type: ADME, organism-based, Canis lupus familiaris; parameters: time infinity, dose 3 mg/kg, route oral; details: plasma
[34] = test system: Hepatitis C virus; assay: Antiviral activity against Hepatitis C virus genotype 1a clinical isolate RO-34 expressing NS5B assessed as inhibition of viral replication after 4 days by luciferase reporter gene assay; type: functional, organism-based, Hepacivirus hominis; details: genotype 1a clinical isolate RO-34, 96 h
[35] = test system: Hepatitis C virus; assay: Antiviral activity against Hepatitis C virus genotype 1b clinical isolate RO-3 expressing NS5B assessed as inhibition of viral replication after 4 days by luciferase reporter gene assay; type: functional, organism-based, Hepacivirus hominis; details: genotype 1b clinical isolate RO-3, 96 h
[36] = Clearance in Beagle dog at 1 mg/kg, iv; type: ADME, organism-based, Canis lupus familiaris; parameters: dose 1 mg/kg, route intravenous; details: in vivo; procedure, shortened: as §1
[37] = test system: Hepatitis C virus; assay: Ratio of EC50 for Hepatitis C virus genotype 1a H77 in presence of human serum to EC50 for Hepatitis C virus genotype 1a H77; type: functional, Hepacivirus hominis
[38] = test system: Hepatitis C virus; assay: Antiviral activity against Hepatitis C virus genotype 1a clinical isolate RO-35 expressing NS5B assessed as inhibition of viral replication after 4 days by luciferase reporter gene assay; type: functional, organism-based, Hepacivirus hominis; details: genotype 1a clinical isolate RO-35, 96 h
[39] = Half life in Beagle dog at 1 mg/kg, iv; type: ADME, organism-based, Canis lupus familiaris; parameters: dose 1 mg/kg, route intravenous; details: in vivo; procedure, shortened: as §1
[40] = Volume of distribution at steady state in Wistar/Han rat at 3 mg/kg, iv; type: ADME, organism-based; parameters: dose 3 mg/kg, route intravenous; details: in vivo, read-out: Vdss; procedure, shortened: as §1

Question: With `COc1ccc(-c2cc(C(C)(C)C)c(OC)c3cc(N4CC[C@H](CNS(C)(=O)=O)C4)cnc23)c(=O)[nH]1` as the compound, how does the concentration at 8 h [1] read?
Answer: 210 ng/mL

Question: What about the half-life [2] of the same compound?
Answer: 5.6 h

Question: What about the EC50 [3] of the same compound?
Answer: 1.67 nM

Question: What about the EC50 [4] of the same compound?
Answer: 10 nM

Question: And the EC90 [4]?
Answer: 61 nM

Question: And the EC50 [5]?
Answer: 9.5 nM

Question: What about the EC50 [6] of the same compound?
Answer: 12 nM

Question: And the EC50 [7]?
Answer: 0.2 nM

Question: And the EC50 [8]?
Answer: 1.2 nM

Question: What about the EC50 [9] of the same compound?
Answer: 0.3 nM

Question: What about the EC50 [10] of the same compound?
Answer: 0.27 nM

Question: What about the EC50 [11] of the same compound?
Answer: 0.65 nM

Question: What about the Cmax [12] of the same compound?
Answer: 3800 ng/mL

Question: What about the “Ratio EC50” value [13] of the same compound?
Answer: 1.4

Question: And the EC50 [14]?
Answer: 2.5 nM

Question: What about the EC50 [15] of the same compound?
Answer: 17 nM

Question: What about the EC50 [16] of the same compound?
Answer: 3.5 nM

Question: And the EC50 [17]?
Answer: 7.5 nM

Question: And the EC90 [17]?
Answer: 44 nM

Question: What about the EC50 [18] of the same compound?
Answer: 4 nM

Question: What about the Cmax [19] of the same compound?
Answer: 360 ng/mL

Question: What about the bioavailability [20] of the same compound?
Answer: 100%

Question: And the EC50 [21]?
Answer: 0.5 nM

Question: And the EC50 [22]?
Answer: 0.33 nM

Question: What about the solubility thermodynamic [23] of the same compound?
Answer: 39 µg/mL (≈ 75.8 µM)

Question: And the clearance [24]?
Answer: 13.8 mL/min/kg

Question: What about the AUC(0-inf) [25] of the same compound?
Answer: 37000 ng·h/mL

Question: What about the bioavailability [26] of the same compound?
Answer: 36%

Question: What about the EC50 [27] of the same compound?
Answer: 3.05 nM

Question: What about the EC50 [28] of the same compound?
Answer: 0.8 nM

Question: And the “Ratio EC50” value [29]?
Answer: 0.6

Question: And the Vd [30]?
Answer: 1.5 L/kg

Question: What about the concentration at 8 h [31] of the same compound?
Answer: 1790 ng/mL

Question: And the EC50 [32]?
Answer: 0.7 nM

Question: What about the AUC(0-inf) [33] of the same compound?
Answer: 4200 ng·h/mL

Question: And the EC50 [34]?
Answer: 0.4 nM

Question: And the EC50 [35]?
Answer: 6.1 nM

Question: What about the clearance [36] of the same compound?
Answer: 4.4 mL/min/kg

Question: What about the “Ratio EC50” value [37] of the same compound?
Answer: 0.6

Question: And the EC50 [38]?
Answer: 0.5 nM

Question: And the half-life [39]?
Answer: 5.1 h

Question: And the Vd [40]?
Answer: 2.3 L/kg

Reference: ChEMBL document CHEMBL3120083, “Discovery of N-[4-[6-tert-butyl-5-methoxy-8-(6-methoxy-2-oxo-1H-pyridin-3-yl)-3-quinolyl]phenyl]methanesulfonamide (RG7109), a potent inhibitor of the hepatitis C virus NS5B polymerase” (J Med Chem, 2014)
